Test system: not listed separately
Assay: Toxicity in BALB/c mouse infected with Leishmania donovani MHOM/IN/80/Dd8 promastigotes assessed as effect on health at 25 mg/kg, po administered once daily for 5 days measured up to 7 days post dose
Format: organism-based
Settings: in vivo
Summary of the method: (§1)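 BALB/c mice (20 ± 2 g) were infected by tail-vein injection of 2 × 10^7 stationary-phase promastigotes. From day 15 they were given miltefosine 25 mg/kg orally, suspended in triple-distilled water, daily for 5 days, and killed at day 7 post-treatment. Survival, health and body weight were monitored; 5 mice per group.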

SMILES	Activity
Cc1ncc([N+](=O)[O-])n1CCO [METRONIDAZOLE]	Non-Toxic
c1ccc2ncccc2c1 [QUINOLINE]	Non-Toxic
CCCCCCCCCCCCCCCCOP(=O)([O-])OCC[N+](C)(C)C [MILTEFOSINE]	Non-Toxic

Test system: Leishmania donovani
Assay: Antileishmanial activity against Leishmania donovani MHOM/IN/80/Dd8 promastigotes harboring luciferase reporter gene at 50 uM after 48 hrs by Steady-Glo luminescence assay relative to control
Format: functional
Settings: MHOM/IN/80/Dd8, 48 h
Summary of the method: (§2)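 Luciferase-expressing L. donovani Dd8 promastigotes were grown at 24 °C in M199 with 10% heat-inactivated FBS and G418 20 μg/mL. They were treated at varied concentrations for 24 and 48 h, and inhibition was read as relative luminescence units versus untreated control. IC50 was from dose–response; screening values are mean ± SD of at least three experiments in duplicate.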

SMILES	inhibition at 50 µM [%]
Cc1ncc([N+](=O)[O-])n1CCO [METRONIDAZOLE]	62.2
c1ccc2ncccc2c1 [QUINOLINE]	80.2
CCCCCCCCCCCCCCCCOP(=O)([O-])OCC[N+](C)(C)C [MILTEFOSINE]	99.5

Test system: not listed separately
Assay: Toxicity in BALB/c mouse infected with Leishmania donovani MHOM/IN/80/Dd8 promastigotes assessed as death at 25 mg/kg, po administered once daily for 5 days measured up to 7 days post dose
Format: organism-based
Settings: in vivo
Summary of the method: as §1

SMILES	Activity
Cc1ncc([N+](=O)[O-])n1CCO [METRONIDAZOLE]	Non-Toxic
c1ccc2ncccc2c1 [QUINOLINE]	Non-Toxic
CCCCCCCCCCCCCCCCOP(=O)([O-])OCC[N+](C)(C)C [MILTEFOSINE]	Non-Toxic

Test system: not listed separately
Assay: Toxicity in BALB/c mouse infected with Leishmania donovani MHOM/IN/80/Dd8 promastigotes assessed as death at 50 mg/kg, ip administered once daily for 5 days measured up to 7 days post dose
Format: organism-based
Settings: in vivo
Summary of the method: (§3)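 BALB/c mice (20 ± 2 g) were infected by tail-vein injection of 2 × 10^7 stationary-phase promastigotes. At day 15 they received ip doses in 8% DMSO/PBS for 5 consecutive days and were killed at day 7 post-treatment. Survival, general health and body weight were monitored; 5 mice per group.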

SMILES	Activity
Cc1ncc([N+](=O)[O-])n1CCO [METRONIDAZOLE]	Non-Toxic
c1ccc2ncccc2c1 [QUINOLINE]	Non-Toxic

Test system: not listed separately
Assay: Selectivity index, ratio of CC50 for […] Vero cells to IC50 for antileishmanial activity against Leishmania donovani MHOM/IN/80/Dd8 harboring luciferase reporter gene
Format: toxicity
Settings: not given
Summary of the method: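 J774 macrophages and Vero cells were exposed to 12.5–400 μM for 48 h, with viability by MTT. CC50 was derived, and SI was calculated as CC50 divided by anti-amastigote IC50 in each cell type.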

SMILES	selectivity ratio
CCCCCCCCCCCCCCCCOP(=O)([O-])OCC[N+](C)(C)C [MILTEFOSINE]	5.3

Test system: Leishmania donovani
Assay: Antileishmanial activity against Leishmania donovani MHOM/IN/80/Dd8 amastigotes harboring luciferase reporter gene infected in mouse J774 cells at 50 uM after 48 hrs by Steady-Glo luminescence assay relative to control
Format: functional
Settings: MHOM/IN/80/Dd8, J774, 48 h
Summary of the method: (§4)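 Infection of J774 macrophages with L. donovani Dd8 promastigotes at a 1:8 cell:parasite ratio. Compounds were diluted 2-fold in RPMI over 3.125–100 μM final and applied for 48 h. Amastigote inhibition was read by luciferase (RLU) or by Giemsa count of amastigotes per 100 macrophages. IC50 was from dose–response; n = 3 independent experiments done in replicate.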

SMILES	inhibition at 50 µM [%]
Cc1ncc([N+](=O)[O-])n1CCO [METRONIDAZOLE]	68.1
c1ccc2ncccc2c1 [QUINOLINE]	83.6
CCCCCCCCCCCCCCCCOP(=O)([O-])OCC[N+](C)(C)C [MILTEFOSINE]	99.2

Test system: not listed separately
Assay: Toxicity in BALB/c mouse infected with Leishmania donovani MHOM/IN/80/Dd8 promastigotes assessed as reduction in body weight at 12.5 to 200 mg/kg, ip administered once daily for 5 days measured up to 7 days post dose
Format: organism-based
Settings: in vivo
Summary of the method: as §3

SMILES	Activity
Cc1ncc([N+](=O)[O-])n1CCO [METRONIDAZOLE]	Non-Toxic
c1ccc2ncccc2c1 [QUINOLINE]	Non-Toxic

Test system: Leishmania donovani
Assay: Antileishmanial activity against Leishmania donovani MHOM/IN/80/Dd8 amastigotes harboring luciferase reporter gene infected in mouse J774 cells at 25 uM after 48 hrs by Steady-Glo luminescence assay relative to control
Format: functional
Settings: MHOM/IN/80/Dd8, J774, 48 h
Summary of the method: as §4

SMILES	inhibition at 25 µM [%]
Cc1ncc([N+](=O)[O-])n1CCO [METRONIDAZOLE]	31.2
c1ccc2ncccc2c1 [QUINOLINE]	64.5
CCCCCCCCCCCCCCCCOP(=O)([O-])OCC[N+](C)(C)C [MILTEFOSINE]	98.3

Test system: Leishmania donovani
Assay: Antileishmanial activity against Leishmania donovani MHOM/IN/80/Dd8 promastigotes infected in BALB/c mouse assessed as reduction in parasite load in liver at 50 mg/kg, ip administered once daily for 5 days measured 7 days post dose by giemsa staining-based assay relative to control
Format: functional
Parameters: scale not given: the % may be the effect or the level left
Settings: not given
Summary of the method: (§5)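 Hamster-passaged strain was transformed to promastigotes. Stationary-phase cells (2 × 10^7 in 0.2 mL PBS) were injected into the tail vein of BALB/c mice. From day 15 post-infection, mice received compound ip in 8% DMSO in PBS for 5 consecutive days, 5 mice per group. Mice were killed day 7 post-treatment. Liver and spleen burden was read from Giemsa-stained stamp smears as LDU.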

SMILES	Activity [%]
Cc1ncc([N+](=O)[O-])n1CCO [METRONIDAZOLE]	40.8
c1ccc2ncccc2c1 [QUINOLINE]	58.2

Test system: Leishmania donovani
Assay: Antileishmanial activity against Leishmania donovani MHOM/IN/80/Dd8 promastigotes infected in BALB/c mouse assessed as reduction in parasite load in spleen at 25 mg/kg, po administered once daily for 5 days measured 7 days post dose by giemsa staining-based assay relative to control
Format: functional
Parameters: scale not given: the % may be the effect or the level left
Settings: not given
Summary of the method: (§6)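 Reference-drug arm of the same infection model (BALB/c mice, 15-day infection, 2 × 10^7 promastigotes iv). Drug was suspended in triple distilled water and given orally at 25 mg/kg/day for 5 days, 5 mice per group. Hepatic and splenic burden was taken at day 7 post-treatment by Giemsa stamp smears, as LDU.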

SMILES	Activity [%]
CCCCCCCCCCCCCCCCOP(=O)([O-])OCC[N+](C)(C)C [MILTEFOSINE]	>98

Test system: not listed separately
Assay: Toxicity in BALB/c mouse infected with Leishmania donovani MHOM/IN/80/Dd8 promastigotes assessed as reduction in body weight at 50 mg/kg, ip administered once daily for 5 days measured up to 7 days post dose
Format: organism-based
Settings: in vivo
Summary of the method: as §3

SMILES	Activity
Cc1ncc([N+](=O)[O-])n1CCO [METRONIDAZOLE]	Non-Toxic
c1ccc2ncccc2c1 [QUINOLINE]	Non-Toxic

Test system: Leishmania donovani
Assay: Antileishmanial activity against Leishmania donovani MHOM/IN/80/Dd8 promastigotes infected in BALB/c mouse assessed as reduction in parasite load in spleen at 50 mg/kg, ip administered once daily for 5 days measured 7 days post dose by giemsa staining-based assay relative to control
Format: functional
Parameters: scale not given: the % may be the effect or the level left
Settings: not given
Summary of the method: as §5

SMILES	Activity [%]
Cc1ncc([N+](=O)[O-])n1CCO [METRONIDAZOLE]	36.6
c1ccc2ncccc2c1 [QUINOLINE]	55.2

Test system: not listed separately
Assay: Toxicity in BALB/c mouse infected with Leishmania donovani MHOM/IN/80/Dd8 promastigotes assessed as effect on health at 12.5 to 200 mg/kg, ip administered once daily for 5 days measured up to 7 days post dose
Format: organism-based
Settings: in vivo
Summary of the method: as §3

SMILES	Activity
Cc1ncc([N+](=O)[O-])n1CCO [METRONIDAZOLE]	Non-Toxic
c1ccc2ncccc2c1 [QUINOLINE]	Non-Toxic

Test system: not listed separately
Assay: Toxicity in BALB/c mouse infected with Leishmania donovani MHOM/IN/80/Dd8 promastigotes assessed as death at 12.5 to 200 mg/kg, ip administered once daily for 5 days measured up to 7 days post dose
Format: organism-based
Settings: in vivo
Summary of the method: as §3

SMILES	Activity
Cc1ncc([N+](=O)[O-])n1CCO [METRONIDAZOLE]	Non-Toxic
c1ccc2ncccc2c1 [QUINOLINE]	Non-Toxic

Test system: Leishmania donovani
Assay: Antileishmanial activity against Leishmania donovani MHOM/IN/80/Dd8 amastigotes harboring luciferase reporter gene infected in mouse J774 cells after 48 hrs by Steady-Glo luminescence assay
Format: functional, organism-based
Settings: MHOM/IN/80/Dd8, J774, 48 h
Summary of the method: as §4

SMILES	IC50 [µM]
CCCCCCCCCCCCCCCCOP(=O)([O-])OCC[N+](C)(C)C [MILTEFOSINE]	9.59

Test system: not listed separately
Assay: Toxicity in BALB/c mouse infected with Leishmania donovani MHOM/IN/80/Dd8 promastigotes assessed as effect on health at 50 mg/kg, ip administered once daily for 5 days measured up to 7 days post dose
Format: organism-based
Settings: in vivo
Summary of the method: as §3

SMILES	Activity
Cc1ncc([N+](=O)[O-])n1CCO [METRONIDAZOLE]	Non-Toxic
c1ccc2ncccc2c1 [QUINOLINE]	Non-Toxic

Test system: Leishmania donovani
Assay: Antileishmanial activity against Leishmania donovani MHOM/IN/80/Dd8 promastigotes harboring luciferase reporter gene at 25 uM after 48 hrs by Steady-Glo luminescence assay relative to control
Format: functional
Settings: MHOM/IN/80/Dd8, 48 h
Summary of the method: as §2

SMILES	inhibition at 25 µM [%]
Cc1ncc([N+](=O)[O-])n1CCO [METRONIDAZOLE]	41.3
c1ccc2ncccc2c1 [QUINOLINE]	42.4
CCCCCCCCCCCCCCCCOP(=O)([O-])OCC[N+](C)(C)C [MILTEFOSINE]	97.2

Test system: Leishmania donovani
Assay: Antileishmanial activity against Leishmania donovani MHOM/IN/80/Dd8 amastigotes harboring luciferase reporter gene infected in mouse J774 cells after 48 hrs by Giemsa staining-based microscopic assay
Format: functional, organism-based
Settings: MHOM/IN/80/Dd8, J774, 48 h
Summary of the method: as §4

SMILES	IC50 [µM]
CCCCCCCCCCCCCCCCOP(=O)([O-])OCC[N+](C)(C)C [MILTEFOSINE]	9.59

Test system: Leishmania donovani
Assay: Antileishmanial activity against Leishmania donovani MHOM/IN/80/Dd8 promastigotes infected in BALB/c mouse assessed as reduction in parasite load in liver at 25 mg/kg, po administered once daily for 5 days measured 7 days post dose by giemsa staining-based assay relative to control
Format: functional
Parameters: scale not given: the % may be the effect or the level left
Settings: not given
Summary of the method: as §6

SMILES	Activity [%]
CCCCCCCCCCCCCCCCOP(=O)([O-])OCC[N+](C)(C)C [MILTEFOSINE]	>98

Test system: not listed separately
Assay: Selectivity index, ratio of CC50 for mouse J774 cells to IC50 for antileishmanial activity against Leishmania donovani MHOM/IN/80/Dd8 harboring luciferase reporter gene
Settings: not given

SMILES	selectivity ratio
CCCCCCCCCCCCCCCCOP(=O)([O-])OCC[N+](C)(C)C [MILTEFOSINE]	5.8

Test system: not listed separately
Assay: Toxicity in BALB/c mouse infected with Leishmania donovani MHOM/IN/80/Dd8 promastigotes assessed as reduction in body weight at 25 mg/kg, po administered once daily for 5 days measured up to 7 days post dose
Format: organism-based
Settings: in vivo
Summary of the method: as §1

SMILES	Activity
Cc1ncc([N+](=O)[O-])n1CCO [METRONIDAZOLE]	Non-Toxic
c1ccc2ncccc2c1 [QUINOLINE]	Non-Toxic
CCCCCCCCCCCCCCCCOP(=O)([O-])OCC[N+](C)(C)C [MILTEFOSINE]	Non-Toxic

— ChEMBL document CHEMBL4396890, “Synthesis, Biological Evaluation, Structure-Activity Relationship, and Mechanism of Action Studies of Quinoline-Metronidazole Derivatives Against Experimental Visceral Leishmaniasis” (J Med Chem, 2019)
